Source: PubChem (several laboratories)
HNF4A DNA FP: change in binding of human HNF4A to DNA, primary screen, biochemical, fluorescence polarization, FITC-DNA; 1 h; activity change, % at 10 µM; hit rate 0.3% among 360,000; in the data active = activity change above about 30%, passing the limit was not always enough
Rev-erbA mod: modulators of Rev-erb alpha DNA binding, primary screen, biochemical, FITC-DNA, fluorescence polarization, uHTS; Rev-erbα–FITC-DNA binding, 90 min; AID 1259318, 2017; hit rate 0.79% among 370,000; activity, % at 10 µM;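 active = activity above about 14%, limit read from the data; passing the limit was not always enough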;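 also: 0% = DMSO wells with 35 nM protein and 100% = DMSO wells with 750 nM protein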
Target sequence (P20393 whole entry, looked up): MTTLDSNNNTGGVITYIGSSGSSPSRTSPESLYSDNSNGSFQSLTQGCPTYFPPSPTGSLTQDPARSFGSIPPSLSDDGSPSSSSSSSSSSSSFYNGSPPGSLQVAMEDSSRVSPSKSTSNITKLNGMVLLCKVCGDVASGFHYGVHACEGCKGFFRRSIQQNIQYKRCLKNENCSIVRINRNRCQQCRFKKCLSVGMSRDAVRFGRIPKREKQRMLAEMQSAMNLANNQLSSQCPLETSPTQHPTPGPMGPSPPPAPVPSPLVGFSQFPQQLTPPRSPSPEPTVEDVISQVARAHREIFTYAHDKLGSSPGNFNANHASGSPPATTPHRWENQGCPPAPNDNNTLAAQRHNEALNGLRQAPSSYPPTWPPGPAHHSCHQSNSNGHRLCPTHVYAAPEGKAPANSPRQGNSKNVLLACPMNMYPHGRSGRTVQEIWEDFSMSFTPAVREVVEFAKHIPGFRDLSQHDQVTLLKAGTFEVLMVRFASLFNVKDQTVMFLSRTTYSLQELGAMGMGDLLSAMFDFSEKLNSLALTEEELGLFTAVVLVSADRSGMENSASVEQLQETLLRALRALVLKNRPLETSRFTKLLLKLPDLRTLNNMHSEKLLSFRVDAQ
TPT1 inh: Candida albicans TPT1 enzyme inhibitors, primary screen, biochemical, fluorescence polarization | tRNA 2'-phosphotransferase TPT1 (Candida albicans SC5314) | recombinant caTPT1, FP RNA substrate dephosphorylation | inhibition, % at 5 µM | hit rate 0.81% among 300,000 | AID 1962, 2009;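 active = inhibition above the mean of all tested compounds plus 3 SD, set per screening campaign, cut at about 24% in these data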;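 also: plate controls were DMSO alone for no effect and ferristatin control at 100 nM for full effect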
CSN deneddyl inh: inhibitors of CSN-mediated cullin deneddylation, primary screen, biochemical, fluorescence polarization, uHTS | hit rate 0.38% among 360,000 | AID 651999, 2013 | inhibition, % at 12.5 µM | Purified CSN, SCF-Nedd8-OG deneddylation;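 active = pattern-corrected inhibition above about 35%, with an unprinted fluorescence ratio check between 0.5 and 1.5, limit read from the data, passing the limit was not always enough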;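 also: 0% = enzyme with substrate and 100% = substrate without enzyme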
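Detection – fluorescence polarization · System – HEK293T-derived human Csn5 enzyme · Controls – substrate-only high control, full reaction low control · Timing – 90 min, room temperature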
HNF4a DNA conf: change in HNF4A binding to DNA, retest, confirmation, biochemical, fluorescence polarization, FITC-DNA. shares compounds with HNF4A DNA FP. 1 h. activity change, % at 12.5 µM. hit rate 99% among 210. AID 1224897, 2016; call rule not given here
Rev-erbA confirm: modulators of Rev-erb alpha DNA binding, confirmation, biochemical, FITC-DNA, fluorescence polarization, single point; hit rate 61% among 3,000; activation, % at 25 µM; shares compounds with Rev-erbA mod; 90 min;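 active = activation at or above a set limit, or at least 3 SD above the negative control mean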;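 also: 0% = 35 nM protein with DMSO and 100% = 750 nM protein high control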
Active calls of the source: *; nt = no result given. Rows were chosen to be rich in hits. Some 1.7% of all compounds tested hit in one or more screens of this group.

SMILES	HNF4A DNA FP	Rev-erbA mod	TPT1 inh	CSN deneddyl inh	HNF4a DNA conf	others
CCCCC(=O)N(Cc1ccccc1)c1ccccc1C(=O)Nc1cc(OC)ccc1OC	nt	-2.5	nt	nt	nt
CCCC(=O)N1CCC1(C)C(=O)Nc1ncc(C(=O)OC)s1 (centres undefined)	1.1	0.7	nt	-0.6	nt
Cc1cc(Br)ccc1NC(=O)CNC(=O)CNc1cccc([N+](=O)[O-])c1	-3.5	-1.2	nt	1.8	nt
CN(C)c1ccc(C(=O)NC2CCCCN(Cc3cccc(Cl)c3)C2=O)cc1 (centres undefined)	nt	4.4	nt	nt	nt
O=C(N/N=C/c1cc2ccccc2nc1Cl)/C(=C/c1cccs1)NC(=O)c1ccccc1	46.6*	-6.8	10.0	18.9	49.7*
O=[N+]([O-])c1ccc(C=NNc2ccccc2)cc1	46.5*	13.3	nt	21.3	46.8*
COC1=C/C(=C/c2c(N)n3nc(CC(=O)N4CCCC4)sc3nc2=O)C=CC1=O	16.8	1.1	13.2	14.6	nt
O=C(N/N=C/c1cccnc1)c1ccc(NC(=O)c2cccc(Cl)c2)cc1	107.7*	-9.9	-1.0	108.4*	151.9*
CCC(CC)Nc1ccc(C(CC(N)=O)NC(=O)Cc2ccc(Br)cc2)cc1[N+](=O)[O-] (centres undefined)	52.0*	6.3	20.6	31.9	36.8*
COc1ccc(/C=N/NC(=O)c2sc3nc(C)cc(C)c3c2N)cc1	1.8	4.5	1.6	-2.6	nt
COCCCNC(=O)C[C@H]1C[C@@]2(C(=O)OC)C(=C[C@H](C(C)C)O[C@@H]2C2CC2)N(Cc2cccc3ccccc23)C1=O	nt	5.3	nt	nt	nt
NC(=O)CC(NC(=O)Cc1cccc2ccccc12)c1ccc(NC2CCCCC2)c([N+](=O)[O-])c1 (centres undefined)	50.8*	-0.3	9.5	24.2	55.8*
Cc1nnc2sc(-c3ccc(NC(=O)c4ccc(-c5ccc(Cl)cc5Cl)o4)cc3)nn12	102.9*	-12.4	1.0	32.0	45.7*
Cc1cc(C)c(NC(=O)CSCc2nc3sc(C)c(C)c3c(=O)[nH]2)c(Cl)c1	43.5*	1.5	nt	17.6	73.5*
COC(=O)[C@H]1C[C@@]2(Oc3ccc(Br)cc3)c3ccccc3N(C(=O)OC(C)(C)C)[C@H]2N1C(=O)OC(C)(C)C	nt	2.0	nt	nt	nt
Cc1ccc2sc(N(CCCN(C)C)C(=O)c3nc4ccccc4s3)nc2c1C	216.9*	-1.2	0.2	107.0*	205.1*
COc1c(C)c2c(c(O)c1C/C=C(\C)CCC(=O)OCCN1CCOCC1)C(=O)OC2	nt	3.9	nt	nt	nt
C#CCN1CC(N(C)CCOC(=O)CCCc2ccccc2)CS1(=O)=O (centres undefined)	nt	3.9	nt	nt	nt
Cc1cccc2sc(N(CCCN(C)C)C(=O)c3nc4ccccc4s3)nc12	12.9	2.5	-3.8	7.9	nt
COc1cccc(/C=C2\SC(=S)N(CCCC(=O)Nc3cc(C)on3)C2=O)c1	47.2*	-3.2	2.9	35.7*	66.9*
O=C(Nc1nc(-c2cccs2)c(-c2ccccc2)s1)c1ccco1	2.0	1.2	-0.9	5.3	nt
O=C(NC1CCCC1)c1cccc2c1C(=O)c1ccc(N3CCCCC3)cc1S2(=O)=O	52.1*	9.7	nt	22.1	53.9*
O=C(Nc1ccc([N+](=O)[O-])cc1)C(Cc1ccccc1)N1C(=O)c2cccc3cccc(c23)C1=O (centres undefined)	54.3*	21.7	0.1	23.6	93.7*
C[C@H]1[C@@H](OC(=O)N2CCCC2)CC[C@@]23CCCN2C(=O)CCC[C@@H]13	nt	0.1	nt	nt	nt
CC(C)Oc1ccc(F)cc1-c1cc(C(=O)Nc2ccccc2)[nH]n1	2.6	-5.8	nt	-8.7	nt
SMILES	HNF4A DNA FP	Rev-erbA mod	TPT1 inh	CSN deneddyl inh	HNF4a DNA conf	others
C#CCOCCOCCOCCNc1nc(N2CCN(C(=O)[C@H](CCCCN)n3cc([C@@H](N)C(C)CC)nn3)CC2)nc(N2CCN(C(=O)[C@H](CCCCN)n3cc([C@@H](N)CC(C)C)nn3)CC2)n1 (some centres undefined)	71.9*	3.7	1.8	68.9*	111.9*
O=C(/C=C/c1ccc(OCCCF)cc1)Nc1ccnc(-c2cccnc2)n1	36.2*	24.3*	5.0	19.7	52.1*	Rev-erbA confirm=22.0*
CCCCN1CCN(C(=O)c2ccc(CNC(=O)c3cccc(Br)c3)cc2)CC1	nt	-2.4	nt	nt	nt
COC(=O)c1ccsc1NS(C)(=O)=O	nt	2.5	nt	nt	nt
Cc1cccc(N=Nc2c(C)c(C#N)c(O)[nH]c2=O)c1	4.2	1.2	23.8	28.4	nt
COc1ccc(CCNC(=O)Cc2ccsc2)cc1	5.6	7.7	-0.6	0.6	nt
Cc1cc(NC(=O)c2cc(-c3ccccn3)nc3c(Cl)cccc23)no1	-1.7	14.7	-1.3	1.9	nt
CCS(=O)(=O)Nc1ccc(-c2nnc(SCC(=O)c3cccc(OC)c3)o2)cc1	0.7	nt	-3.0	0.4	nt
Cc1ccccc1NC(=O)[C@@H]1CC(=O)O[C@@H]1c1ccccc1	nt	-3.2	nt	nt	nt
CC(=O)Nc1cc2c(cc1[N+](=O)[O-])-c1ccc(F)cc1C2	32.5*	-3.0	nt	5.7	39.2*
COc1ccc(C=NNc2ccc([N+](=O)[O-])cn2)cc1	72.5*	-5.0	nt	6.4	79.4*
C=CCN1C(=O)/C(=C2/Sc3ccc(OC)cc3N2C)SC1=Nc1cccc(O)c1	47.4*	15.9*	14.2	24.9	69.5*	Rev-erbA confirm=6.8
Cc1cccc(NC(=O)CSc2nnc(-c3cccnc3)n2Cc2ccco2)c1C	nt	3.5	nt	nt	nt
C=CCN1C(=O)[C@]2(OCCC=C[C@H]2C)c2cc(OC)ccc21	nt	0.1	nt	nt	nt
O=C(Nc1nccs1)c1cc(-c2ccccn2)nc2c(Cl)cccc12	72.5*	-22.7	-1.2	26.4	45.4*
Cc1cc(C)n2c(NCc3ccccc3)c(-c3cc4ccccc4o3)nc2n1	61.1*	-7.8	nt	1.6	64.6*
N#Cc1ccc(-c2ccc(Cl)cc2)nc1SCC(=O)c1cccc(Cl)c1	1.6	4.8	22.1	2.2	nt
N#C/C(=C\c1ccccc1)C(=O)NC(=O)Oc1ccccc1	2.6	2.7	-0.9	0.4	nt
COC(=O)[C@]12C[C@H](CC(=O)N3CCN(C(=O)C4CC4)CC3)C(=O)N(Cc3ccccc3)C1=C[C@H](C1CCCC1)O[C@@H]2C	nt	3.2	nt	nt	nt
Cc1cc(/C=C2/NC(=S)NC2=O)c(C)n1-c1cccnc1	49.4*	3.8	22.4	23.0	97.7*
CC1CCN(c2ccc3c(c2)S(=O)(=O)c2cccc(C(=O)NC4CCCCC4)c2C3=O)CC1	40.2*	2.3	nt	17.4	39.9*
